# OX1R antag-1 – antagonists of human orexin 1 receptor; CHO/OX1R cells, Fluo-8 calcium fluorescence, orexin A; inhibition, % at 5 µM; 0.43% of 330,000 active;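 active = inhibition above its plate's threshold, mean inhibition of all tested compounds on the plate plus 3 SD, cut at about 37% in these data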;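 also: 0% = orexin A challenge wells and 100% = SB-334867-A antagonist wells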
# OX1R antag-2 – OX1R (human) antagonism. O43613. OX1R-expressing cells, FRET antagonist read-out. inhibition, % at 6.6 µM. 1.8% of 330,000 active; in the data active = inhibition mostly above about 38%, no sharp cut-off; inactive = mostly below about 40%;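 also: 0% = agonist challenge alone and 100% = reference antagonist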
# GPR7 antagonist – human neuropeptides B/W receptor 1 antagonism; 1.1% of 290,000 active; inhibition, % at 4.4 µM; P48145; GPR7-expressing cells, fluorescence antagonist assay; in the data active = inhibition above about 16%, passing the limit was not always enough;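 also: cells stimulated with the agonist NPW; 0% = agonist with vehicle and 100% = vehicle without agonist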
# Target sequence (P48145 whole entry, looked up): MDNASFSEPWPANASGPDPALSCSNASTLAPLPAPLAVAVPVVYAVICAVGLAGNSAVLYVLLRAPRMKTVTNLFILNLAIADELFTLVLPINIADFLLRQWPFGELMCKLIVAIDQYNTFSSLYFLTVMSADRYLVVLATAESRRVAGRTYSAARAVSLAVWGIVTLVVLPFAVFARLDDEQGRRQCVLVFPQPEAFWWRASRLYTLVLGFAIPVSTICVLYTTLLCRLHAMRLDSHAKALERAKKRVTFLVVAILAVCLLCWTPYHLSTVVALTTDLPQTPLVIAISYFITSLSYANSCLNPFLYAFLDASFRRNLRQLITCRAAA
# MPTP block – blocks calcium-induced mitochondrial swelling | isolated mouse mitochondria, Ca2+ swelling absorbance, 30 min | inhibition, % at 10 µM | 1.4% of 360,000 active;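 active = inhibition of 50% or more, scaled per plate between neutral and stimulator controls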;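 also: 0% = DMSO wells given calcium and 100% = 1 mM EGTA wells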
# CHO parental Ca – counter-screen: ATP calcium response change in parental CHO cells; parental CHO-K1, ATP-induced calcium, Fluo-8 fluorescence; inhibition, % at 5.6 µM; 0.63% of 330,000 active;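 active = inhibition above that plate's mean sample inhibition plus 3 SD, cut at about 26% in these data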;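 also: 0% = ATP-challenged DMSO wells and 100% = DMSO wells without ATP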
#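 Measured by: calcium-sensitive Fluo-8 fluorescence / Test system: CHO parental line / Controls: ATP-challenged DMSO wells low, unchallenged DMSO wells high / Measure: % inhibition / Compound: single nominal dose of 5.6 µM per compound / Replicates: single well per compound, no replicates / Reagent: ATP as calcium-mobilizing challenge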
# MPTP counter – Rhodamine 123 counter-screen of mitochondrial pore hits; shares compounds with MPTP block; isolated mitochondria, membrane potential, Rhodamine 123 fluorescence; inhibition, % at 10 µM; 78% of 5,000 active; in the data active = inhibition above about 22%;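 also: 0% = DMSO vehicle and 100% = positive control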
# MPTP abs DR – dose response confirmation of mitochondrial permeability transition pore inhibitors; isolated mitochondria swelling, absorbance; AID 651561; IC50, µM; shares compounds with MPTP block; 58% of 780 active; in the data active = IC50 below about 20 µM
# MPTP counter DR – active in counter-screen for permeability transition pore inhibitors | shares compounds with MPTP block | isolated mitochondria counterscreen, fluorescence read-out | IC50, µM | 49% of 780 active | AID 651564; in the data active = IC50 below about 80 µM
# Active calls of the source: *; i = inactive; · = no result given. The list is not random: actives were taken first. Their share in the collection is about 3.8%.
SMILES,OX1R antag-1,OX1R antag-2,GPR7 antagonist,MPTP block,CHO parental Ca,MPTP counter,others
Cc1ccc(S(=O)(=O)CNC(=S)c2cccc(Cl)c2)cc1,-17,2,-2,77*,-5,83*,
CC(=O)c1cn(CCOc2ccccc2C)c2ccccc12,22,37,26,96*,41*,82*,
O=C(COC(=O)C1CC2CCCC(C1)C2=O)NC(=O)c1ccc(OC(F)F)cc1 (configuration not stated),9,6,5,1,1,·,
O=C(CN1CCN(S(=O)(=O)c2ccc(Br)s2)CC1)N1CCCCC1,8,2,·,-2,-12,·,
COC(=O)/C(=C\Nc1cccc(Cl)c1C)c1ncc(C(F)(F)F)cc1Cl,-31,15,12,75*,-9,8,MPTP abs DR=19*;MPTP counter DR=>80
Fc1ccc(C(c2nnnn2Cc2cccs2)N2CCN(C3CCCCC3)CC2)cc1 (configuration not stated),-27,16,20,4,-28,·,
O=C(Nc1ccccc1)Nc1ccc2c(c1)CCC2,·,·,-2,23,·,·,
O=C(O)c1ccccc1C(=O)c1ccc(F)c(F)c1,·,·,·,1,·,·,
CCOc1ccccc1CN1CCN(Cc2ccc(C)o2)CC1CCO (configuration not stated),-11,-3,-5,1,-12,·,
O=c1/c(=C/c2ccc(O)cc2)sc2n1CCCN=2,-2,47,14,-1,9,·,
O=C(Nc1cc([N+](=O)[O-])ccc1O)c1cccc(C(=O)Nc2cc([N+](=O)[O-])ccc2O)c1,-4,8,-16,0,-5,·,
Cn1nc(C(C)(C)C)cc1C(=O)NCc1ccc(N2CCCC2=O)cc1,19,30,0,95*,37*,93*,
O=S(=O)(Nc1nc2ccccc2s1)c1ccc(Cl)s1,-4,49,-5,78*,14,80*,
CCOC(=O)CNC(=O)c1ccc(SCC)cc1,1,3,-6,0,-1,·,
Cc1ccc(C(C)NC(=S)NC2CCCCC2)cc1C (configuration not stated),·,·,-12,1,·,·,
CCN1/C(=C/c2ccc3cccc(C)c3[n+]2CC)Sc2ccccc21,100*,32,34*,101*,66*,89*,
CN(C)CCNc1oc(COc2ccc(-c3ccccc3)cc2)nc1C#N,-14,6,-5,75*,-10,-18,MPTP abs DR=5.9*;MPTP counter DR=54*
O=c1c2c([N+](=O)[O-])cc([N+](=O)[O-])cc2sn1-c1ccc(Br)cc1,-11,19,0,1,-5,·,
CCOCC(=O)N1CCN(c2ccccc2OC)CC1,-2,20,-3,1,-9,·,
CC1Cc2ccccc2N1C(=O)c1cccnc1 (configuration not stated),0,10,-8,-1,-7,·,
Clc1ccc(/C=C/c2nc3ccccc3[nH]2)cc1,-20,24,-5,80*,-20,85*,
C/C(CC(=O)Nc1ccc(Cl)c(C(F)(F)F)c1)=N\NC(=O)c1cccc(O)c1,-14,17,-4,2,1,·,
Cc1ccc2c(c1)c1c3n2CCNC3CCC1 (configuration not stated),-4,7,15,9,-3,·,
CC(C)(C)NS(=O)(=O)c1ccc(NC(=O)C(Sc2ccccc2)c2ccccc2)cc1 (configuration not stated),-6,9,-8,65*,3,73*,
O=C(NCCCl)Nc1ccc(Cl)c([N+](=O)[O-])c1,-2,40,-5,81*,-10,93*,
SMILES,OX1R antag-1,OX1R antag-2,GPR7 antagonist,MPTP block,CHO parental Ca,MPTP counter,others
CCC1CCCCN1CCCNC(=O)C1CCN(Cc2nc(-c3ccc(Cl)cc3)oc2C)CC1 (configuration not stated),-18,14,11,61*,-9,-11,
O=C(Nc1nc(-c2cc(Cl)sc2Cl)cs1)c1ccc(Br)s1,-16,11,-3,104*,-11,5,
C/C(CC(=O)Nc1ccc(Cl)c(C(F)(F)F)c1)=N\NC(=O)c1ccccc1O,-2,15,-3,98*,-6,70*,
O=C(Nc1ccc(NS(=O)(=O)c2ccccc2)cc1)c1ccc(Cl)cc1,6,15,-5,0,12,·,
CC(=O)NCC(=O)NC1CCCc2c1cnn2-c1ccc(C(C)(C)C)cc1 (configuration not stated),8,12,-19,10,-9,·,
Cn1c(N)c(C(=O)COc2ccc(C#N)cc2)c(=O)n(C)c1=O,-5,13,-5,2,-6,·,
O=C(Nc1ncc(S(=O)(=O)c2ccc([N+](=O)[O-])cc2)s1)c1ccc2ccccc2c1,-12,18,-3,94*,-6,31*,
O=S(=O)(c1ccc2c(c1)OCCO2)N1CCN(c2ncnc3sccc23)CC1,20,61,14,103*,40*,90*,
O=C(NCCSc1c[nH]c2ccccc12)c1ccco1,-3,14,-5,0,2,·,
CC(=O)c1ccc(NC(=S)Nc2ccc(Br)c(Cl)c2)cc1,-6,27,-7,96*,-7,100*,
CCOC(=O)c1sc(NC(=O)c2cc(-c3ccc(C)cc3)nc3ccccc23)c(C#N)c1C,-17,6,-12,88*,-6,78*,
COCc1c(C(=O)N2CCN(c3ccccc3C)CC2)oc2ccccc12,-31,18,·,-1,-30,·,
Cc1ccc2[nH]c3c(N4CCc5ccccc5C4)ncnc3c2c1,51*,82*,13,106*,64*,93*,
CN(C)S(=O)(=O)c1cccc(NC(=O)CSc2ncnc3ccccc23)c1,2,24,-5,84*,29*,66*,
CCCCOc1ccc(CN=C(N)N)cc1Cl,3,5,-8,-4,-3,·,
O=C(Nc1cc(S(=O)(=O)N2CCCCC2)ccc1O)c1ccccc1NS(=O)(=O)c1ccc(F)cc1,5,49,-6,97*,-20,71*,
CC1CCc2sc(C(=O)N(C)CC(=O)Nc3ccc(N4CCOCC4)cc3)cc2C1 (configuration not stated),-25,12,-9,1,-20,·,
Cc1ccc(C2C(C#N)=C(N)Oc3cc(N)ccc32)cc1 (configuration not stated),0,3,-6,1,-6,·,
Cc1ccccc1NC(=O)Cc1nnc(SCC(=O)NC2CCCC2)n1C,-18,5,-23,0,-22,·,
